Measurements pooled from the literature.
Organism: Staphylococcus aureus
Effect on: microbial growth

Compound | method | strain | time | notes | MIC
CCCCCC(=O)Oc1c(C)c(O)c(C(=O)/C=C/c2ccccc2)c(OC)c1C | broth dilution | ATCC25923 |  |  | > 5000 µg/mL
COc1cc2nccc(Oc3ccc(NC(=O)NC4CC4)c(Cl)c3)c2cc1C(N)=O |  | NCTC8325 |  |  | > 30 µM
Cc1cc(=O)[nH]n1C(=O)c1ccc(-n2c(C)ccc2C)cc1 | broth dilution | ATCC11632 | 18 h |  | 125 µg/mL
CCOc1ccc(-c2nc3cc(-c4nc5cc(N6CCN(C)CC6)ccc5[nH]4)ccc3[nH]2)cc1 | broth dilution | 33591 | 24 h |  | 2 to 4 µg/mL
C/C=C(\C)c1cc(OC(=O)c2c(O)c(C)c(O)c(Cl)c2/C(C)=C/C)c(C)c(O)c1C(=O)O | broth dilution | 6917 |  |  | > 64 µg/mL
CC(C)Oc1c(NC(=O)c2ccc(NC(=O)[C@H](CC(N)=O)NC(=O)c3ccc(NC(=O)Cc4ccc(C#N)cc4)cc3)cc2)ccc(C(=O)Nc2ccc(C(=O)O)cc2)c1O |  | ATCC29213 |  |  | > 64 µg/mL
Cc1cc(Nc2nc(N[C@@H](C)c3ccc(F)cc3)c(C#N)cc2F)n[nH]1 |  | NCTC8325 |  |  | 30 µM
O=C(Nc1ccc(F)cc1)c1ccccc1O | broth dilution | ATCC29213 |  |  | 32 µg/mL
Clc1ccc(Cn2c(-c3ccc(Cl)cc3)nc3ccccc32)cc1 | broth dilution | ATCC29213 MSSA |  |  | 8 µg/mL
COC(=O)c1cc(Sc2ccc(NC(=O)Nc3ccc(Cl)c(C(F)(F)F)c3)cc2)ccn1 |  | NCTC8325 | 24 h |  | 3 µM
CC(C)Oc1c(NC(=O)c2ccc(NC(=O)[C@H](CC(N)=O)NC(=O)c3ccc(NC(=O)c4ccc([N+](=O)[O-])c(OC(C)C)c4O)cc3)cc2)ccc(C(=O)Nc2ccc(C(=O)O)cc2)c1O |  | ATCC29213 |  |  | > 64 µg/mL
CN[C@H](CC(C)C)C(=O)N[C@H]1C(=O)N[C@@H](CC(N)=O)C(=O)N[C@H]2C(=O)N[C@H]3C(=O)N[C@H](C(=O)N[C@H](C(=O)O)c4cc(O)cc(O)c4-c4cc3ccc4O)[C@H](O)c3ccc(c(Cl)c3)Oc3cc2cc(c3O[C@@H]2O[C@H](CO)[C@@H](O)[C@H](O)[C@H]2O[C@H]2C[C@](C)(N)[C@H](O)[C@H](C)O2)Oc2ccc(cc2Cl)[C@H]1O | broth dilution | 6917 |  |  | 1 µg/mL
COc1ccc(C(=O)O)cc1NC(=O)/C=C/c1ccc(-c2ccccc2C)cc1 |  |  |  |  | 64 µg/mL
O=C(O)c1cn(C2CC2)c2cc(N3CCNCC3)c(F)cc2c1=O | broth dilution |  | 24 h |  | 9.43 µM
Cc1ccc2nc(-c3ccc(F)cc3)n(Cc3ccccc3)c2c1 | broth dilution | ATCC29213 MSSA |  |  | 64 µg/mL
Cc1cc(/C=C2\Sc3ccccc3N2CCCN2CCC(C)CC2)c2ccccc2[n+]1C.[I-] | broth dilution | ATCCBAA44 |  |  | 1 µg/mL
CC(C)Oc1c(NC(=O)c2ccc(NC(=O)[C@H](CC(N)=O)NC(=O)c3ccc(-c4nn[nH]c4-c4ccc(C#N)cc4)cc3)cc2)ccc(C(=O)Nc2ccc(C(=O)O)cc2)c1O |  | ATCC29213 |  |  | > 64 µg/mL
CN[C@H](CC(C)C)C(=O)N[C@H]1C(=O)N[C@@H](CC(N)=O)C(=O)N[C@H]2C(=O)N[C@H]3C(=O)N[C@H](C(=O)N[C@H](C(=O)O)c4cc(O)cc(O)c4-c4cc3ccc4O)[C@H](O)c3ccc(c(Cl)c3)Oc3cc2cc(c3O[C@@H]2O[C@H](CO)[C@@H](O)[C@H](O)[C@H]2O[C@H]2C[C@](C)(N)[C@H](O)[C@H](C)O2)Oc2ccc(cc2Cl)[C@H]1O | broth dilution | ATCC43300 MRSA | 18 h |  | 1 µg/mL
C/C=C(\C)c1cc(O)c(C)c(OC(=O)c2c(C)cc(O)c(Cl)c2O)c1 | broth dilution | ATCC29213 |  |  | 8 µg/mL
COc1cccc(-c2nc3ccccc3n2Cc2ccccc2)c1 | broth dilution | ATCC29213 MSSA |  |  | 256 µg/mL

Compound | method | strain | time | notes | MIC
CC(C)Oc1c(NC(=O)c2ccc(NC(=O)[C@H](CC(N)=O)NC(=O)c3ccc(NC(=O)c4ccc(F)cc4)cc3)cc2)ccc(C(=O)Nc2ccc(C(=O)O)cc2)c1O |  | ATCC29213 |  |  | 2 µg/mL
COc1cccc(OC)c1C(=O)N[C@@H]1C(=O)N2[C@@H]1SC(C)(C)[C@@H]2C(=O)O |  | 129 |  | clinical isolate | 37.5 µM
O=C(O)CN1C(=O)/C(=C/c2ccc(-c3ccc(N(c4ccccc4)c4ccccc4)cc3)c3ccccc23)SC1=S | broth dilution | ATCC6538 |  |  | 1000 µg/mL
C/C=C(\C)c1cc(O)c(C)c(OC(=O)c2c(C)c(Cl)c(O)c(Cl)c2O)c1 | broth dilution | 16162 |  |  | 2 µg/mL
Cc1ccc2nc(-c3ccco3)[nH]c2c1 | broth dilution | ATCC29213 MSSA |  |  | 256 µg/mL
c1ccc(NCc2ccc(Oc3ccccn3)cc2)cc1 |  |  |  |  | 1.8 µg/mL
Cc1ccc2nc(-c3c4ccccc4cc4ccccc34)[nH]c2c1 | broth dilution | ATCC29213 MSSA |  |  | 64 µg/mL
O=C(O)CN1C(=O)/C(=C/c2ccc(-c3ccc(N(c4ccccc4)c4ccccc4)cc3)cc2)SC1=S | broth dilution | ATCC25923 |  |  | 3.9 µg/mL
Fc1ccc(-c2nc3ccccc3[nH]2)cc1 | broth dilution | ATCC29213 MSSA |  |  | 256 µg/mL
CSc1ccc(/C=C/c2cc(/C=C3\Sc4ccccc4N3CCCN3CCCC3)c3ccccc3[n+]2C)cc1.[I-] | broth dilution | ATCCBAA44 |  |  | 32 µg/mL
C=CC1(C)CC(OC(=O)CSCCCCCN(C)C)C2(C)C(C)CCC3(CCC(=O)C32)C(C)C1O (stereo not shown) |  |  |  |  | 0.5 µg/mL
CCCCCCC#Cc1cncc(-c2nnc(SCc3ccc([N+](=O)[O-])o3)n2C2CC2)c1 |  | MRSA |  | drug-resistant strain | ≥ 20 µg/mL
CS(=O)(=O)c1cccc(-c2nnc(NC(=O)c3ccc(-c4ccccc4)cc3)o2)c1 |  |  |  |  | > 128 µg/mL
CSc1nc(Cl)cc(Sc2nnc(-c3cc(C(F)(F)F)cc(C(F)(F)F)c3)[nH]2)n1 |  | 83254 |  |  | 2.1 µM
CC1(C(=O)O)CCC(C(=O)Nc2ccc(Nc3ccccc3)cc2)C1(C)C (stereo not shown) |  |  |  |  | > 128 µg/mL
O=C(Nc1ccc2c(c1)OC(F)(F)O2)NC12CC3CC(CC(C3)C1)C2 |  | NCTC8325 |  |  | > 100 µM
NC[C@H]1O[C@H](O[C@H]2[C@H](O)[C@@H](O[C@H]3O[C@H](CO)[C@@H](O)[C@H](N)[C@H]3O)[C@H](N)C[C@@H]2N)[C@H](N)C[C@@H]1O |  | 156 |  | clinical isolate | 12.5 µM
O=C(Nc1ccc2c(c1)OC(F)(F)O2)Nc1ccc(Cl)c(C(F)(F)F)c1 |  | NCTC8325 |  |  | 0.3 µM
C/C=C(\C)c1cc(OC(=O)c2c(C)c(Cl)c(O)c(Cl)c2O)c(C)c(O)c1C(=O)O | broth dilution | CCARM3090 |  |  | 64 µg/mL
CC1(C)S[C@@H]2[C@H](NC(=O)COc3ccccc3)C(=O)N2[C@H]1C(=O)O |  | MRSA | 18 h |  | > 128 µg/mL

Compound | method | strain | time | notes | MIC
CO[C@H]1[C@H](O[C@H]([C@H]2O[C@@H](n3ccc(=O)[nH]c3=O)[C@H](O)[C@@H]2O)[C@H](NCCCNC(=O)[C@@H](NC(=O)[C@@H](NC(=O)N[C@H](C(=O)O)C(C)C)[C@@H]2CCN=C(N)N2)[C@@H](OC(=O)CCCCCCCCCCCCN(O)C(=N)N)C(C)C)C(=O)O)O[C@H](CN)[C@H]1O |  | NEWMAN |  |  | 18 µg/mL
N=C(N)NN=Cc1ccc(OC/C=C\COc2ccc(C=NNC(=N)N)cc2)cc1 |  | USA300 | 16 h |  | ≤ 3 µg/mL
Cc1cc(C(=O)Nc2ccc(C(=O)N[C@@H](CC(N)=O)C(=O)Nc3ccc(C(=O)Nc4ccc(C(=O)Nc5ccc(C(=O)O)cc5)c(O)c4OC(C)C)cc3)cc2)ccc1C#N |  | ATCC29213 |  |  | 2 µg/mL
Cc1ccc(C)n1-c1ccc(-c2n[nH]c(=S)[nH]2)cc1 | broth dilution | ATCC11632 | 18 h |  | 4 µg/mL
CC1=NN(CNc2c(O)c(S(=O)(=O)O)cc3ccccc23)C(=O)C1=NNn1c(-c2ccccc2)nc2ccccc2c1=O | broth dilution |  | 24 h |  | 83.7 µM
C/C(=C\c1ccc(O)cc1)C(=O)Nc1ccc(C(=O)N[C@@H](CC(N)=O)C(=O)Nc2ccc(C(=O)Nc3ccc(C(=O)Nc4ccc(C(=O)O)cc4)c(O)c3OC(C)C)cc2)cc1 |  | ATCC29213 |  |  | 0.25 µg/mL
O=C(O)CN1C(=O)/C(=C/c2c3ccccc3c(-c3ccc(N(c4ccccc4)c4ccccc4)cc3)c3ccccc23)NC1=S | broth dilution | ATCC43300 |  |  | > 1000 µg/mL
CN[C@H](CC(C)C)C(=O)N[C@H]1C(=O)N[C@@H](CC(N)=O)C(=O)N[C@H]2C(=O)N[C@H]3C(=O)N[C@H](C(=O)N[C@H](C(=O)O)c4cc(O)cc(O)c4-c4cc3ccc4O)[C@H](O)c3ccc(c(Cl)c3)Oc3cc2cc(c3O[C@@H]2O[C@H](CO)[C@@H](O)[C@H](O)[C@H]2O[C@H]2C[C@](C)(N)[C@H](O)[C@H](C)O2)Oc2ccc(cc2Cl)[C@H]1O |  | 10 |  |  | 2.2 µg/mL
O=C(O)CN1C(=O)/C(=C/c2ccc(-c3ccc(N(c4ccccc4)c4ccccc4)cc3)cc2)NC1=S | broth dilution | ATCC6538 |  |  | 1.95 µg/mL
COc1c(C)c(O)c(C)c(O)c1C(=O)/C=C/c1ccccc1 | broth dilution | ATCC25923 |  |  | 2500 µg/mL
CCOc1cc(-c2nc3ccccc3[nH]2)ccc1O | broth dilution | ATCC29213 MSSA |  |  | 128 µg/mL
OCCn1cc(-c2cnc3nnn(Cc4ccc5ncccc5c4)c3n2)cn1 |  | NCTC8325 |  |  | > 30 µM
CC(C)Oc1c(NC(=O)c2ccc(NC(=O)[C@H](CC(N)=O)NC(=O)c3ccc(NC(=O)c4ccc(N)cc4)cc3)cc2)ccc(C(=O)Nc2ccc(C(=O)O)cc2)c1O |  | ATCC29213 |  |  | > 64 µg/mL
O=C1NC(=S)N/C1=C\c1ccc(-c2ccc(N(c3ccccc3)c3ccccc3)cc2)cc1 | broth dilution | ATCC6538 |  |  | > 1000 µg/mL
COc1cccc2cc(-c3nc([C@H]4CC[C@H](C(=O)O)CC4)n4ncnc(N)c34)[nH]c12 |  | NCTC8325 |  |  | > 30 µM
C[C@@H](O)[C@H]1C(=O)N2C(C(=O)O)=C(SCCN=CN)C[C@H]12 | broth dilution | KCTC1621 | 16 h |  | 8 µM
C#CCCC1(CC(=O)NC(C)C)N=N1 |  | NCTC8325 |  |  | > 100 µM
Cc1ccc2nc(-c3ccc(Cl)cc3)n(Cc3ccccc3)c2c1 | broth dilution | ATCC29213 MSSA |  |  | 4 µg/mL
